Screening data: PubChem, several laboratories
Hits are enriched below; roughly 1.2% of the tested compounds scored in any of these assays.
Hep lipid drop = hepatic lipid droplet formation modulation; 240,000 tested, 0.4% active; AML12 mouse hepatocytes, oleate lipid droplets, BODIPY imaging; inhibition, % at 6.5 µM; AID 1656;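 active means lipid droplet intensity inhibited by at least 50%, with more than 500 cells counted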
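Assay system: AML12 hepatocytes (mouse); Probe or stimulus: oleic acid at 100 µM to induce lipid droplet formation; Dosing: compound at 6.5 µM only; Schedule: compound with oleate, overnight; Detection: fluorescence imaging, 20x objective, two fields per well; Measure: % inhibition of lipid droplet signal.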
Rce1 inh = blocks yeast Ras-converting enzyme; Q03530; yeast membranes, quenched prenylated peptide cleavage fluorescence; calls only; 290,000 tested, 0.27% active; AID 2563;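 active means fall in fluorescence gain of 50% or more versus controls, with final raw signal at or below 3038400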
proCasp3 act = procaspase-3 (human) activation | 330,000 tested, 0.11% active | P42574 | recombinant procaspase-3 D3A, Ac-DEVD-pNA absorbance 405 nm | activation, % at 8.5 µM;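 active means activation above the mean of all tested compounds plus 3 SD, cut at about 21% in these data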
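Assay system: Autoprocessing-dead procaspase-3 D3A mutant enzyme; also added: Ac-DEVD-pNA; doses: one concentration, 8.5 µM nominal, 0.8% DMSO; times: 1 h compound preincubation, 2 h substrate hydrolysis at 25 °C; technique: 405 nm absorbance of p-nitroaniline, reads at 0 and 120 min; measure: % activation between DMSO and enzyme-spiked controls; repeats: single replicate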
procasp7 counter = activates human procaspase-7, counter-screen for procaspase-3 activators. recombinant procaspase-7, Ac-DEVD-pNA absorbance 405 nm; D23A/D198A/D206A triple mutant, cannot self-cleave; scale: DMSO 0, 5 µM enzyme 100. AID 463210. P55210. activation, % at 8.5 µM. 330,000 tested, 0.093% active;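 active means percent activation above the screen-wide mean plus 3 SD, cut at about 25% in these data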
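Assay system – Uncleavable procaspase-7 mutant enzyme · Quantity – 2 µM procaspase-7 mutant as dispensed · Times – 1 h preincubation, 2 h reaction · Dosing – single nominal 8.5 µM compound dose, 0.8% DMSO final · Buffer or medium – Zinc-free 50 mM HEPES buffer, pH 7.4, with NaCl and Triton X-100 · Detection – Epi-absorbance of released pNA at 405 nm, two timepoints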
GAA850 FXN act = increases GAA850 frataxin promoter reporter activity. activation, % at 6 µM. HEK293 lucGAA850 FXN promoter luciferase reporter, 24 h; percent of 10 µM SAHA response. 360,000 tested, 0.56% active;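 active means activation above the average of all compounds screened plus 3 SD, cutoff fixed separately per campaign, cut at about 7.5% in these data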
pCIP destab = lowers stability of the mouse p/CIP coactivator protein | F442A p/CIP-EGFP cells, EGFP fluorescence, 16 h | decrease of EGFP signal, % at 10 µM | 290,000 tested, 0.01% active | AID 1984;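 active means EGFP signal decrease of at least 30% at 10 µM or well 3 SD below plate mean, unless failing retest; inactive means the rest, including hits failing retest or dose response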
Target sequence (Q05BA5 1-1403): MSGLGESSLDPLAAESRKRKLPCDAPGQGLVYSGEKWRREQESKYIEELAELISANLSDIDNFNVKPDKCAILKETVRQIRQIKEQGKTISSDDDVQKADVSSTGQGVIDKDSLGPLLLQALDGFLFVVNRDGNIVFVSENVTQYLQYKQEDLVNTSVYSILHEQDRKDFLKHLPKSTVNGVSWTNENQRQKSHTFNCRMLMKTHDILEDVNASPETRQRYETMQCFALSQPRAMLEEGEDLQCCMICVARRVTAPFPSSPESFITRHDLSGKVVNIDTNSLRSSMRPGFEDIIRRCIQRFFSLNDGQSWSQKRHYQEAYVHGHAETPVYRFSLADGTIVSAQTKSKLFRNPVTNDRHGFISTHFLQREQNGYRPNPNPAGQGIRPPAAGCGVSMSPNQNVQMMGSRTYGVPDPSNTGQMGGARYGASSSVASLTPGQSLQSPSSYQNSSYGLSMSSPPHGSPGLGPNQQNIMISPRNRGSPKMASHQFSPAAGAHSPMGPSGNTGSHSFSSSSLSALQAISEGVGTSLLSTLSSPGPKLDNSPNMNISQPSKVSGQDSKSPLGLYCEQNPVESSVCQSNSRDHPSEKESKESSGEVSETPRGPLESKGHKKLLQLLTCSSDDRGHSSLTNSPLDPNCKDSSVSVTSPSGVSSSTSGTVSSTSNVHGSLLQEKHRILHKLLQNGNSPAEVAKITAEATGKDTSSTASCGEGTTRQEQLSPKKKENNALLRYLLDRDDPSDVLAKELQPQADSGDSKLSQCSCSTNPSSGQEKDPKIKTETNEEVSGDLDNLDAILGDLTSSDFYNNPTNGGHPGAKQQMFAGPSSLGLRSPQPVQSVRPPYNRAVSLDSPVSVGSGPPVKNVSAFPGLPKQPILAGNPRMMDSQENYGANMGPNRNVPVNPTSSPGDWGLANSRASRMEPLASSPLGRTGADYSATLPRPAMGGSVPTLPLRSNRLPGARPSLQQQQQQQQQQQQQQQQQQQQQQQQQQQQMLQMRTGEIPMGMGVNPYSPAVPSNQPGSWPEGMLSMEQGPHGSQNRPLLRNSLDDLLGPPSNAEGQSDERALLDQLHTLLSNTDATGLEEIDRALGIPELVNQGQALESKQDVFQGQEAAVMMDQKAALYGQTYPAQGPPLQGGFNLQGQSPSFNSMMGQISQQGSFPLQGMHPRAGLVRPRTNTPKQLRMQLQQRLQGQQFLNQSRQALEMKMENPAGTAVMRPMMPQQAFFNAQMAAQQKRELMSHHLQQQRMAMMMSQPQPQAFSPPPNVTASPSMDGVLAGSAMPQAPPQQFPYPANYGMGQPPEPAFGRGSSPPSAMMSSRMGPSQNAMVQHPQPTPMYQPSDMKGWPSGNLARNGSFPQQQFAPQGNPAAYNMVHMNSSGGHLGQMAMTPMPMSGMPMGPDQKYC
GAA30 counter = activates GAA30 frataxin promoter, counter-screen for GAA850 activators | shares compounds with GAA850 FXN act | HEK293 lucGAA30 FXN promoter luciferase, 24 h; DMSO = 0%, 5 µM ipriflavone = 100% | activation, % at 6 µM | 1,900 tested, 66% active | AID 588350;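 active means mean activation above the mean of solvent-only control wells plus 3 SD, cut at about 22% in these data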;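 further: counterscreen of GAA850 promoter hits where activity marks nonselective or luminescence artifacts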
FXN GAA850 conf = GAA850 FXN promoter activation confirmation; shares compounds with GAA850 FXN act; HEK293 lucGAA850 FXN promoter luciferase reporter, 24 h; 100% = activation by SAHA; activation, % at 6 µM; 1,900 tested, 86% active;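 active means mean activation above a set limit taken from the primary screen, cut at about 8% in these data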
A number is an active result.

COCCOC(=O)C1=C(C)NC(=O)NC1c1ccc(OC(=O)c2ccco2)c(OC)c1 (centres undefined) was read as Hep lipid drop inactive, Rce1 inh inactive, proCasp3 act inactive, procasp7 counter inactive, GAA850 FXN act 13, pCIP destab inactive, GAA30 counter 33 and FXN GAA850 conf 10.
For Cc1ccc(Cn2c(SCC(=O)NCc3ccco3)nc3ccsc3c2=O)cc1 the results were Hep lipid drop inactive, Rce1 inh inactive, proCasp3 act inactive, procasp7 counter inactive, GAA850 FXN act 8.8, pCIP destab inactive, GAA30 counter 31 and FXN GAA850 conf 17.
For CN1/C(=C/C(=O)c2nc(S(C)(=O)=O)ncc2Cl)C(C)(C)c2ccccc21 the results were Rce1 inh inactive, proCasp3 act inactive, procasp7 counter inactive, GAA850 FXN act 9.8, pCIP destab inactive, GAA30 counter inactive and FXN GAA850 conf inactive.
`COc1cc(C2NC(=O)NC(C)=C2C(=O)OCc2ccccc2)ccc1O` (centres undefined) gave Rce1 inh inactive, proCasp3 act inactive, procasp7 counter inactive, GAA850 FXN act 8.9, pCIP destab inactive, GAA30 counter inactive and FXN GAA850 conf 10.
Screening Cc1ccc(CN2CCC(C)(Oc3ccc(Cl)cc3)C2)cc1 (centres undefined) returned GAA850 FXN act inactive.
For Cc1ccc(NC(=O)C2CCCN(c3ncccn3)C2)cc1F (centres undefined) the results were Rce1 inh inactive, proCasp3 act inactive, procasp7 counter inactive, GAA850 FXN act 7.6, pCIP destab inactive, GAA30 counter 113 and FXN GAA850 conf 32.
`Cc1cc(Br)ccc1NC(=O)CN(C)C(=O)C1CCN(c2ncnc3sc(C)c(C)c23)CC1` gave GAA850 FXN act inactive.
`COc1ccc2nc(SC(C(=O)c3ccccc3)c3ccccc3)nc(C)c2c1` (centres undefined) gave Hep lipid drop inactive, Rce1 inh inactive, proCasp3 act inactive, procasp7 counter inactive, GAA850 FXN act 11, pCIP destab inactive, GAA30 counter inactive and FXN GAA850 conf 19.
Screening CCOc1ccccc1C=NNC(=O)c1cccc2ccccc12 returned GAA850 FXN act inactive.
Screening O=C(NCCCN1CCOCC1)C(=O)NCC1OCCN1S(=O)(=O)c1ccc(Cl)cc1 (centres undefined) returned GAA850 FXN act inactive.
Screening Nc1nc(-c2cccnc2)nc2sc3c(c12)CCCC3 returned Hep lipid drop inactive, Rce1 inh inactive, proCasp3 act inactive, procasp7 counter inactive, GAA850 FXN act 10, pCIP destab inactive, GAA30 counter 108 and FXN GAA850 conf 53.
`COC(=O)[C@@]1(C)[C@H]2C(=O)N(Cc3ccccc3)C(=O)[C@H]2[C@H]2CN=C(SCc3ccc(C#N)cc3)N21` gave proCasp3 act inactive, procasp7 counter inactive, GAA850 FXN act 13, GAA30 counter 22 and FXN GAA850 conf 12.
For Cc1ccc(F)c(S(=O)(=O)NC(=O)C2(C)CCN2C(=O)Cc2ccccc2)c1 (centres undefined) the results were GAA850 FXN act inactive.
`Clc1cccc(CNc2ccn3nc(-c4cccc(Cl)c4)cc3n2)c1` gave GAA850 FXN act inactive.
Screening Cc1ccnc(NC(=O)CNC(=O)COc2ccccc2)c1 returned Rce1 inh inactive, proCasp3 act inactive, procasp7 counter inactive, GAA850 FXN act 7.9, GAA30 counter 100 and FXN GAA850 conf 40.
Screening CCCCn1c(N)c(N(CC(C)C)C(=O)COC(=O)Cc2c(C)nc3ccccc3c2C)c(=O)[nH]c1=O returned Hep lipid drop inactive, Rce1 inh inactive, proCasp3 act inactive, procasp7 counter inactive, GAA850 FXN act inactive and pCIP destab inactive.
Screening N#C/C(=C\c1ccc(-c2ccc([N+](=O)[O-])cc2)o1)C(=O)Nc1nc(-c2cccs2)cs1 returned Hep lipid drop inactive, Rce1 inh inactive, proCasp3 act inactive, procasp7 counter inactive, GAA850 FXN act inactive and pCIP destab inactive.
Screening COCCNC(=O)C1(C)CCCN(CCS(=O)(=O)c2ccc(C)cc2)C1 (centres undefined) returned GAA850 FXN act inactive.
`COc1cc(C(=O)NCc2nnc(SCC(=O)Nc3cccc(C(F)(F)F)c3)o2)cc(OC)c1OC` gave Hep lipid drop inactive, Rce1 inh inactive, proCasp3 act inactive, procasp7 counter inactive, GAA850 FXN act inactive and pCIP destab inactive.
For O=C(NC1CCCC1)C(c1ccsc1)N(Cc1ccccc1)C(=O)Cc1cccs1 (centres undefined) the results were Rce1 inh inactive, proCasp3 act inactive, procasp7 counter inactive, GAA850 FXN act 14.0, pCIP destab inactive, GAA30 counter inactive and FXN GAA850 conf 19.1.
For O=C1C2C3C=CC(C4CC34)C2C(=O)N1/N=C/c1ccc([N+](=O)[O-])o1 (centres undefined) the results were Hep lipid drop inactive, Rce1 inh inactive, proCasp3 act inactive, procasp7 counter inactive, GAA850 FXN act 9.6, pCIP destab inactive, GAA30 counter inactive and FXN GAA850 conf 12.
For O=C1C(=Cc2ccccn2)CCc2ccccc21 the results were GAA850 FXN act 7.8, GAA30 counter 103 and FXN GAA850 conf 31.
For O=C(Nc1ccccc1-c1nc2ccccc2[nH]1)c1ccc(S(=O)(=O)N2CCCCC2)cc1 the results were Rce1 inh inactive, GAA850 FXN act inactive and pCIP destab inactive.
For CS(=O)(=O)Nc1ccccc1C(=O)Nc1cc(Cl)cc(Cl)c1 the results were Hep lipid drop inactive, Rce1 inh inactive, proCasp3 act inactive, procasp7 counter inactive, GAA850 FXN act inactive and pCIP destab inactive.
O=C(NCc1ccccc1)c1cc(-c2cccs2)on1 was read as Rce1 inh inactive, proCasp3 act inactive, procasp7 counter inactive, GAA850 FXN act inactive and pCIP destab inactive.
`CC1(C(=O)NS(=O)(=O)c2ccccc2Cl)CCN1C(=O)CCC1CCCC1` (centres undefined) gave GAA850 FXN act inactive.
For CS(=O)(=O)c1ccc2nc(NC(=O)c3ccco3)sc2c1 the results were Hep lipid drop inactive, Rce1 inh inactive, proCasp3 act inactive, procasp7 counter inactive, GAA850 FXN act inactive and pCIP destab inactive.
